Bioassay records from PubChem.
ERp5 block: ERp5 (human) disulfide isomerase inhibition. ERp5 insulin aggregation, absorbance 650 nm, 90 min. inhibition, % at 9.99 µM. 0.05% of 350,000 active;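 active means mean replicate inhibition above about 25%, with every replicate also reaching it, limit read from the data, passing the limit was not always enough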
Target sequence (Q15084 whole entry, looked up): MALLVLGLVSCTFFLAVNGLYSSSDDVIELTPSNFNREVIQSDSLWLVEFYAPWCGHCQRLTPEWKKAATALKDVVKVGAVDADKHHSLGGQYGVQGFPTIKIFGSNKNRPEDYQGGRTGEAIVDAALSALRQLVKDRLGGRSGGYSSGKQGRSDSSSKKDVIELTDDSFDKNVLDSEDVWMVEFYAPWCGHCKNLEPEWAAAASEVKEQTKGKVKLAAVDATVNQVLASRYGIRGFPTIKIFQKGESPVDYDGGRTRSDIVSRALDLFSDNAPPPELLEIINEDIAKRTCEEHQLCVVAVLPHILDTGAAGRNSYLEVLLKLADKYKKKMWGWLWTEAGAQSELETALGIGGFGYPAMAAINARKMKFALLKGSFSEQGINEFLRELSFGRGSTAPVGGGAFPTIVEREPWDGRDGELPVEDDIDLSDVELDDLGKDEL
ERAP1 HTS inh: ERAP1 (human) enzyme inhibition. recombinant ERAP1, Leu-AMC fluorescence, 60 min. inhibition, % at 10.7 µM. 0.15% of 340,000 active. AID 652197;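 active means mean replicate inhibition of at least 30%, or all replicates individually reaching that 30% level; inactive means mean below 30% and not every replicate reaching it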
FGF22 binding: FGF22 (human) thermal shift binding | recombinant FGF22 thermal shift, SYPRO orange fluorescence; percent of sucrose octasulfate shift, DMSO zero | 1.5% of 340,000 active | activity (Tm shift, normalised), % at 9.99 µM | AID 651658;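 active means mean Tm shift, scaled 0 neutral to 100 positive control, at about 1.3% or above, every replicate too, limit read from the data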
Target sequence (Q9HCT0 whole entry, looked up): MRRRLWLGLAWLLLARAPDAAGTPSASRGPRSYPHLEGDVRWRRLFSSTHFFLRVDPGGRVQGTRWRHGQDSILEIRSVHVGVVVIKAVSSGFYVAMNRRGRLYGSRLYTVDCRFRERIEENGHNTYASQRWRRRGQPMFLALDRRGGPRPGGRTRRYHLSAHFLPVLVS
PDI turbidity: blocks human protein disulfide isomerase activity; PDI insulin aggregation turbidity, A650, 90 min; inhibition, % at 10 µM; 0.052% of 350,000 active;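 active means mean inhibition across replicates of 30% or more, whatever share of single replicates reach that level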
S100A4 MyoIIA: S100A4-myosin IIA interaction inhibition | P26447 | S100A4/TAMRA-MyoIIA peptide fluorescence polarization | inhibition, % at 10.7 µM | 0.14% of 360,000 active | AID 652163;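 active means mean inhibition of at least 70% across replicates, with every replicate also reaching that level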
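assay system = human S100A4 monomer with TAMRA-labelled myosin IIA peptide | also added = labelled myosin peptide probe, 5 nM | incubation = 5 min between mix addition and reading | control set = DMSO and TFP controls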
Each line names hits and unclear results; the compound was inactive in the other large screens. This is one part of a sample in which hits are shown more often than they occur.

C[C@H](CO)N1C[C@H](C)[C@@H](CN(C)Cc2ccc(C(=O)Nc3ccccc3N)cc2)OCc2cn(nn2)CCCC1=O	none (no result: PDI turbidity)
COCCNC(=S)N=Nc1c(O)[nH]c2c(C)cc(C)cc12	FGF22 binding 44
O=C(Nc1cccc(-c2nnc(-c3ccco3)o2)c1)c1ccccc1	FGF22 binding 43.1
N/C(=N\OC(=O)c1ccc2ccccc2c1)c1ccccn1	FGF22 binding 45
Cc1nc(SCC(N)=O)[nH]c(=O)c1Cc1ccc(OC(C)C)cc1	none (no result: ERp5 block, ERAP1 HTS inh, FGF22 binding, S100A4 MyoIIA)
COc1ccc(NC(=O)Nc2cnccn2)cc1	none
Cc1ccccc1C(=O)NCC(=O)OC(C)C(=O)Nc1ccnn1C(C)C (configuration not stated)	none
CC(=O)Nc1cccc(-c2ccnc3c2CC(C(=O)Nc2cccc(N(C)C)c2)O3)c1 (configuration not stated)	none
CN(C)N1C(N)=C(C#N)C(c2ccc(F)cc2)C2=C1CCCC2=O (configuration not stated)	none
O=C(Nc1nc2ccccc2s1)C1=NN(c2ccccc2)C(=O)CC1	none
CC(C)C#Cc1cnc2c(c1)C(=O)N([C@@H](C)CO)C[C@H](C)[C@@H](CN(C)C(=O)Nc1ccc(F)cc1)O2	none (no result: PDI turbidity)
CCN(C[C@@H]1[C@@H](c2ccccc2)[C@H](CO)N1C(C)=O)C(=O)c1ccccn1	none (no result: PDI turbidity)
CSCC[C@H](NC(=O)C1CCN(C(=O)[C@H](Cc2ccccc2)NS(=O)(=O)c2ccc(C)cc2)CC1)C(=O)O	none
Cc1ccc(NC(=O)/C=C/C(=O)O)c([N+](=O)[O-])c1	none (no result: ERp5 block, ERAP1 HTS inh, FGF22 binding, S100A4 MyoIIA)
FC(F)(F)c1ccccc1Cc1c(-c2cccc(Br)c2)nc2ccc(Br)cn12	FGF22 binding 19.9 (no result: PDI turbidity)
COC(=O)c1ccccc1NC(=O)CNc1cc(OC)c(OC)cc1C	none
COC(=O)C[C@@H]1CC[C@H]2[C@H](COc3ccc(NC(=O)Nc4cccc(C)c4)cc3C(=O)N2C)O1	none (no result: PDI turbidity)
CCOc1nc2ccccc2cc1C=O	FGF22 binding 43
CC(NC(=O)Cn1cccc1C(=O)c1ccccc1)c1ccc2c(c1)OCCO2 (configuration not stated)	FGF22 binding 43.2
CCN(CC)CCCN=C1N[C@@H](c2ccccc2)C(C(=O)OC)=C(C)N1CC	ERAP1 HTS inh 63.2
Cc1ccccc1OCC(=O)Nc1ccccc1-c1ccccc1NC(=O)COc1ccccc1C	none (no result: ERp5 block, ERAP1 HTS inh, FGF22 binding, S100A4 MyoIIA)
CCOC(=O)N1CCN(C(=O)C2CCN(S(=O)(=O)c3ccc(F)cc3)CC2)CC1	FGF22 binding 43
COc1cccc2c1OCC/C2=N\NC(=O)COc1ccc(C)cc1	none
C[C@@H]1CN([C@H](C)CO)C(=O)c2cc(NC(=O)Nc3cccc4ccccc34)ccc2O[C@@H](C)CCCCO[C@@H]1CN(C)C(=O)Cc1ccccc1	none (no result: PDI turbidity)
COc1cc2c3c(c1OC)-c1cc4c(cc1CC3(C#N)N(C(=O)c1ccccc1)CC2)OCO4 (configuration not stated)	FGF22 binding 43
CCC(=O)N1[C@@H]2c3ccc(/C=C/c4ccccc4)c(=O)n3C[C@H]1[C@H](CO)[C@H]2C(=O)N(C)C	ERAP1 HTS inh 38 (no result: PDI turbidity)
O=C(Cn1sc2ccccc2c1=O)Nc1ccc(F)cc1	FGF22 binding 43
CCC(=O)N1[C@H](C(=O)N[C@H](C)c2ccccc2)[C@@H](CO)[C@@H]2Cn3c(cccc3=O)[C@@H]21	none (no result: FGF22 binding, PDI turbidity)
CCOC(=O)c1cc(=O)[nH]c2ccccc12	FGF22 binding 43
CC(=O)Nc1cccc(C(=O)/C=C/c2ccc(/C=C/C(=O)c3cccc(NC(C)=O)c3)cc2)c1	FGF22 binding 43 (no result: PDI turbidity)
CC(=O)Nc1ccc2c(c1)C(=O)N(C)[C@H]1CC[C@H](CC(=O)NCC3CC3)O[C@H]1CO2	none (no result: PDI turbidity)
Cc1[nH]c2ccccc2c1N=Nc1ccc(F)cc1	none
CN1CCN(C(=O)c2ccc(-n3cccn3)nc2)CC1	FGF22 binding 43.4
C[N+]1(CCOC(=O)C2(c3ccccc3)CCCC2)CCCCC1	ERAP1 HTS inh 67.0
CN(C)Cc1cn(CC[C@@H]2CC[C@@H](NS(=O)(=O)c3ccccc3)[C@H](CO)O2)nn1	none (no result: PDI turbidity)
C[C@H]1CN([C@@H](C)CO)C(=O)c2cc(NC(=O)NC3CCCCC3)ccc2O[C@@H]1CN(C)Cc1ccc(C(=O)O)cc1	S100A4 MyoIIA 95.6 (no result: PDI turbidity)
Cc1ccccc1C(=O)NC(=S)NCCN1CCOCC1	none (no result: ERp5 block, ERAP1 HTS inh, FGF22 binding, S100A4 MyoIIA)
CCOc1cc(/C=N/NC(=O)c2cccnc2)ccc1OCC(=O)N(C)C	FGF22 binding 44
CN(Cc1ccccc1)C(=O)CN1CCN(C(c2ccccc2)c2ccccc2)CC1	none
Cc1ccccc1C(=O)N/N=C/c1ccccn1	none
CC1CC(C)(C)NC(=S)N1CC(=O)N(C)Cc1ccccc1 (configuration not stated)	none (no result: ERp5 block, ERAP1 HTS inh, FGF22 binding, S100A4 MyoIIA)
CN1c2ccc(-c3ccccc3)cc2[C@@H]2[C@@H](CCN2C(=O)c2cccc(F)c2)[C@@H]1CO	S100A4 MyoIIA 130.2 (no result: PDI turbidity)
CCN(CC)C(=O)C1=C(C)N(Cc2ccccc2)C(=O)C(CC(=O)NCc2cccs2)C1 (configuration not stated)	FGF22 binding 44
Cc1ccc(S(=O)(=O)Nc2cccc3c2O[C@@H](CN(C)Cc2ccc(C(=O)Nc4ccccc4N)cc2)[C@H](C)CN([C@@H](C)CO)C3=O)cc1	none (no result: ERp5 block, ERAP1 HTS inh, PDI turbidity)
COc1ccc(S(=O)(=O)Nc2ccc3c(c2)C(=O)N([C@H](C)CO)C[C@H](C)[C@H](CN(C)C(=O)Nc2c(C)noc2C)OCCCC[C@H](C)O3)cc1	FGF22 binding 1.3 (no result: PDI turbidity)
COc1ccc(NC(=O)C2(C)Cc3c(-c4ccc5c(c4)OCO5)ccnc3O2)cn1 (configuration not stated)	FGF22 binding 44
COc1ccc(NC(=S)N2CCN(C(c3ccccc3)c3ccccc3)CC2)cc1OC	none
N#CC1CC(c2ccc([N+](=O)[O-])cc2)=NN1c1ccc([N+](=O)[O-])cc1 (configuration not stated)	FGF22 binding 44
COC(=O)c1noc(C)c1-c1ccnn1C(=O)c1ccc(C)cc1	none (no result: ERAP1 HTS inh)
O=C(NNS(=O)(=O)c1ccccc1)c1ccc(O)cc1	none
CCOC(=O)C1=C(C)NC(C)=C(C(=O)OCC)C1C(=O)OCC(=O)N1CCC(C)CC1	FGF22 binding 43
CCOC(=O)C[n+]1ccc2c([nH]c3ccccc32)c1C	ERAP1 HTS inh 51
Cc1snc(SCC(=O)N/N=C(\N)COc2cccc(C(F)(F)F)c2)c1C#N	none (no result: ERp5 block, ERAP1 HTS inh, FGF22 binding, S100A4 MyoIIA)
CC(C)CCNC(=O)C(=O)NC1CCCC1	FGF22 binding 44
Cc1ccc2c(c1)sc(C)[n+]2CCCS(=O)(=O)[O-]	FGF22 binding 43
O=C(CC(C(=O)O)P(=O)(c1ccccc1)c1ccccc1)c1ccccc1 (configuration not stated)	FGF22 binding 43.0
CN1c2ccc(-c3ccccc3)cc2[C@H]2[C@H](CCN2C(=O)c2cccc(F)c2)[C@@H]1CO	none (no result: PDI turbidity)
O=C(N/N=C/c1ccc(N2CCOCC2)cc1)C1CC1	PDI turbidity 38
CCN(CC)C(=O)C1=C(C)N(Cc2ccc(OC)cc2)C(=O)C(CC(=O)NCCCN(C)C)C1 (configuration not stated)	FGF22 binding 44
CNC(=O)/C(C#N)=C/c1ccc(-c2ccc(Cl)cc2)o1	FGF22 binding 1.5
C#CCNC(=O)C1=C[C@@H](c2ccc(C(F)(F)F)cc2)C[C@@H](OCc2ccc(CO)cc2)O1	none
O=C(CN(CC1CCCO1)C(=O)CNS(=O)(=O)c1ccccc1)NCCc1ccccc1 (configuration not stated)	none
C[C@H]1CN([C@@H](C)CO)C(=O)c2cc(C#CC3(O)CCCC3)cnc2O[C@H]1CN(C)C(=O)CC1CC1	none (no result: PDI turbidity)
CC(C)c1ccc(CNC(=O)C(=O)Nc2nccs2)cc1	FGF22 binding 43.5
Cc1cnccc1CN(C)Cc1cn(C)nc1-c1cccc(Cl)c1	none
